Measured values taken from ChEMBL document CHEMBL4627246, “Pyroglutamide-Based P2X7 Receptor Antagonists Targeting Inflammatory Bowel Disease” (J Med Chem, 2020).
Active and inactive are the calls of the source. How the calls were made is not given here.

Target: T1, P2X purinoceptor 7 (Homo sapiens) (UniProt Q99572)
T1 sequence (whole entry): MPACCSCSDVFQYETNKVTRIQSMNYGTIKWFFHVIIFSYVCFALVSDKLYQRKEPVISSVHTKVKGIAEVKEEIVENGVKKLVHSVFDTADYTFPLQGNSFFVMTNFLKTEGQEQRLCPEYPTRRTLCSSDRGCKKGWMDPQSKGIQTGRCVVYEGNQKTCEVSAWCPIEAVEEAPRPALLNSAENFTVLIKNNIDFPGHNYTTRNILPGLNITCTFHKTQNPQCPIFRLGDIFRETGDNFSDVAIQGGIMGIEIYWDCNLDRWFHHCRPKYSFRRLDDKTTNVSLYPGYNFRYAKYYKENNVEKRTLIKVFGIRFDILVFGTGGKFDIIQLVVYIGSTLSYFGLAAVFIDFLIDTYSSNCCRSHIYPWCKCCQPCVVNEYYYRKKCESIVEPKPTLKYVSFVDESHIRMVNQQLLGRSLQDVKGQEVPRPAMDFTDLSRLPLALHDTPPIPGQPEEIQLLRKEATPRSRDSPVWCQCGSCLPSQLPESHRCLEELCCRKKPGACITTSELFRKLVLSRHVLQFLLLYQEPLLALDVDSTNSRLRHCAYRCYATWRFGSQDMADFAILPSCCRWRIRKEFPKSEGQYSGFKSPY
Experiment: Inhibition of human P2X7 expressed in human HEK293 cells assessed as reduction in BzATP-stimulated TO-PRO-3 incorporation at 10 uM preincubated with compound and TO-PRO-3 for 15 mins prior to BzATP addition and measured after 1 hr by Fluo-3AM dye based flow cytometry relative to control
Type: cell-based
Summary of the method: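 HEK-293 cells overexpressing human P2RX7 loaded with Fluo-3 AM, then incubated with TO-PRO-3 (large pore uptake) and propidium iodide (viability) plus compound (10⁻⁵ M single point) for 15 min before BzATP 100 µM. After 1 h, flow cytometry; percentage of Fluo-3/TO-PRO-3 double-positive cells calculated. Mean of n ≥ 2 with positive control.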

inhibition | SMILES
0% | O=C(NCCc1ccccc1)[C@@H]1CCC(=O)N1Cc1ccc([N+](=O)[O-])cc1
inactive | COC(=O)[C@@H]1CCC(=O)N1c1ccc(OC)cc1
0% | CN(C)C(=O)[C@@H]1CCC(=O)N1c1ccccc1
0% | O=C(NCc1ccc(Cl)cc1Cl)[C@@H]1CCC(=O)N1c1ccncc1
0% | C[C@H](NC(=O)[C@@H]1C/C(=C\N(C)C)C(=O)N1)c1ccccc1
inactive | O=C1CC[C@@H](C(=O)NCc2ccc(Cl)cc2Cl)N1
inactive | COC(=O)[C@@H]1CCC(=O)N1
0% | O=C(NCc1ccccc1)[C@@H]1CCC(=O)N1Cc1ccccc1
inactive | O=C1CC[C@@H](C(=O)NC2CCCCC2)N1
inactive | COC(=O)[C@@H]1CCC(=O)N1c1cccc2ncccc12
inactive | COC(=O)[C@@H]1COC(=O)N1
53% | CN(C)/C=C1\C[C@@H](C(=O)NCc2ccc(Cl)cc2Cl)NC1=O
inactive | Cc1ccc(NC(=O)[C@@H]2CCC(=O)N2)cc1
0% | O=C(NCc1ccc(Cl)cc1Cl)[C@@H]1CCC(=O)N1Cc1ccc(Cl)cc1Cl
0% | C[C@@H](c1ccccc1)N1C(=O)[C@@H]2C/C(=C\N(C)C)C(=O)N2C1N(C)C (stereo partly specified)
0% | O=C(NCc1ccc(Cl)cc1Cl)[C@@H]1CCC(=O)N1c1cccc2ncccc12
inactive | O=C1CC[C@@H](C(=O)NCCc2ccccc2)N1
inactive | COC(=O)C1C/C(=C\N(C)C)C(=O)N1C(=O)OC (stereo unspecified)
inactive | O=C1CC[C@@H](C(=O)NCc2ccncc2)N1
inactive | COc1ccc(NC(=O)[C@@H]2CCC(=O)N2)cc1F
inactive | O=C1CC[C@@H](C(=O)NC2CC3CCC2C3)N1 (stereo partly specified)
inactive | C[C@@H](NC(=O)[C@@H]1CCC(=O)N1)c1ccccc1
inactive | COC(=O)[C@@H]1CCC(=O)N1Cc1ccccc1Cl
inactive | COc1cc(NC(=O)[C@@H]2CCC(=O)N2)cc(OC)c1OC
inactive | COc1ccc(CNC(=O)[C@@H]2CCC(=O)N2)cc1
inactive | COC(=O)[C@@H]1CCC(OC)=N1

inhibition | SMILES
0% | O=C(NCc1ccc(Cl)cc1Cl)[C@@H]1CCC(=O)N1Cc1ccc([N+](=O)[O-])cc1
inactive | COC(=O)[C@@H]1CCC(=O)N1[Si](C)(C)C
inactive | COC(=O)[C@@H]1CCC(=O)N1c1ccccc1Cl
inactive | COC(=O)[C@@H]1CCC(=O)N1Cc1ccccc1
0% | O=C(NCc1ccc(Cl)cc1Cl)[C@@H]1CCC(=O)N1c1cccc(C(F)(F)F)c1
0% | CN(C)/C=C1\C[C@H]2C(=O)N(Cc3ccccc3)C(N(C)C)N2C1=O (stereo partly specified)
0% | O=C(NCc1ccc(Cl)cc1Cl)[C@@H]1CCC(=O)N1c1ccccc1Cl
inactive | COC(=O)[C@@H]1CCC(=O)N1Cc1ccc(Cl)cc1
inactive | COC(=O)[C@@H]1CCC(=O)N1Cc1ccc([N+](=O)[O-])cc1
0% | O=C1CCCC(C(=O)O)N1 (stereo unspecified)
inactive | COc1ccc(NC(=O)[C@@H]2CCC(=O)N2)cc1
inactive | O=C1CC[C@@H](C(=O)Nc2ccncc2)N1
inactive | CCCCCCNC(=O)[C@@H]1CCC(=O)N1
0% | COc1cc(N2C(=O)[C@@H]3C/C(=C\N(C)C)C(=O)N3C2N(C)C)cc(OC)c1OC (stereo partly specified)
0% | C[C@@H](NC(=O)[C@@H]1C/C(=C\N(C)C)C(=O)N1)c1ccccc1
0% | CN(C)/C=C1\C[C@H]2C(=O)N(CCc3ccccc3)C(N(C)C)N2C1=O (stereo partly specified)
85% | O=C(NCc1ccc(Cl)cc1Cl)[C@@H]1CCC(=O)N1Cc1ccccc1Cl
inactive | COc1ccc(NC(=O)[C@@H]2CCC(=O)N2)c(OC)c1
0% | O=C(Nc1ccc(Cl)cc1Cl)[C@@H]1CCC(=O)N1c1ccccc1
inactive | COC(=O)[C@@H]1CCC(=O)N1c1ccoc1
inactive | COC(=O)[C@@H]1CCC(=O)N1c1cccc(C(F)(F)F)c1
inactive | COC(=O)[C@@H]1CCC(=O)N1Cc1ccc(C)cc1
inactive | COC(=O)[C@@H]1CCC(=O)N1Cc1ccc(OC)cc1
0% | COc1ccccc1CNC(=O)[C@@H]1C/C(=C\N(C)C)C(=O)N1
inactive | O=C1N[C@H](C(=O)O)CO1

Further lines, the compound ahead of its results:

SMILES | inhibition
CN(C)/C=C1\CC[C@@H](C(=O)NCc2ccc(Cl)cc2Cl)NC1=O | 6%
COC(=O)[C@@H]1CCC(=O)N1c1ccncc1 | inactive
COC(=O)[C@@H]1CCC(=O)N1c1ccc(C#N)cc1 | inactive
O=C(NCc1ccccc1Cl)[C@@H]1CCC(=O)N1Cc1ccc(Cl)cc1Cl | 0%
COC(=O)C1CNC(=O)C1 (stereo unspecified) | inactive
C[C@H](NC(=O)[C@@H]1CCC(=O)N1)c1ccccc1 | inactive
C[C@H](NC(=O)[C@@H]1CCC(=O)N1c1cccs1)c1ccc(Cl)cc1Cl | 0%
O=C(NCc1ccc(Cl)cc1Cl)C1CC(=O)N(c2cccs2)C1 (stereo unspecified) | 92%
O=C1CC[C@@H](C(=O)NCc2ccccc2Cl)N1 | inactive
COC(=O)[C@@H]1CCC(=O)N1c1ccc(Cl)cc1 | inactive
COC(=O)[C@@H]1CCC(=O)N1c1cc(Cl)cc(Cl)c1 | inactive
COC(=O)[C@@H]1CCC(=O)N1C(c1ccc(Cl)cc1)c1ccc(Cl)cc1 | inactive
O=C1CC[C@@H](C(=O)NCCc2ccc(Cl)cc2Cl)N1 | inactive
COC(=O)[C@@H]1CCC(=O)N1C | inactive
COC(=O)[C@@H]1CCC(=O)N1C(c1ccccc1)c1ccccc1 | inactive
COC(=O)[C@@H]1CCC(=O)N1c1cccs1 | inactive
COC(=O)[C@@H]1CCC(=O)N1c1ccccc1 | inactive
COC(=O)[C@@H]1CCC(=O)N1Cc1ccc(Cl)cc1Cl | inactive

SMILES | inhibition
NC(=O)[C@@H]1CCC(=O)N1 | inactive
Cc1ccc(CN2C(=O)CC[C@H]2C(=O)NCCc2ccccc2)cc1 | 0%
O=C(NCc1ccc(Cl)cc1Cl)[C@@H]1C/C(=N\O)C(=O)N1c1cccs1 | 76%
COc1ccccc1CNC(=O)[C@@H]1CCC(=O)N1 | inactive
O=C1CC[C@@H](C(=O)NCc2ccccc2)N1 | inactive
O=C1CC[C@@H](C(=O)NCC2CCCCC2)N1 | inactive
COc1ccc(CNC(=O)[C@@H]2CCC(=O)N2)c(OC)c1 | inactive
COC(=O)[C@@H]1CCC(=O)N1Cc1ccc(Br)cc1 | inactive
O=C(NCc1ccc(Cl)cc1Cl)[C@@H]1CCC(=O)N1c1cc(Cl)cc(Cl)c1 | 0%
O=C(NCc1ccco1)[C@@H]1CCC(=O)N1Cc1ccc(Cl)cc1Cl | 0%
CN(C)C1N(Cc2ccc(Cl)cc2Cl)C(=O)[C@@H]2CC(=O)C(=O)N12 (stereo partly specified) | 0%
COC(=O)[C@@H]1CCC(=O)N1c1ccc(Cl)cc1Cl | inactive
O=C1CC[C@@H](C(=O)NCc2cccc(C(F)(F)F)c2Cl)N1 | inactive
O=C1CC[C@@H](C(=O)Nc2ccccc2)N1 | inactive
O=C1CC[C@@H](C(=O)NCc2cc(C(F)(F)F)ccc2Cl)N1 | inactive
O=C(NCCc1ccccc1)[C@@H]1CCC(=O)N1Cc1ccccc1 | 0%
O=C1CC[C@@H](C(=O)Nc2ccc(Cl)cc2Cl)N1 | inactive
